Rows were chosen to be rich in hits. Some 9.6% of all compounds tested hit in one or more screens of this group.
L major viab = inhibitors of Leishmania major promastigote growth; Leishmania major promastigotes, resazurin fluorescence viability; inhibition, % at 10 µM; 200,000 tested, 9% active; AID 1063; in the data active = inhibition above about 50%;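 note: promastigotes grown with compound for 44 hours at 28 °C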
PMI act satM6P = activators of human phosphomannose isomerase at near-saturating mannose 6-phosphate | coupled PMI enzyme assay, resazurin fluorescence, 20 min; stronger effect = higher value; 1 = untreated enzyme, 0 = substrate-free blank | AID 1216 | 190,000 tested, 0.34% active | activation factor at 20 µM;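 active = activation factor of 2 or more at 20 µM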
Target sequence (P34949 whole entry, looked up): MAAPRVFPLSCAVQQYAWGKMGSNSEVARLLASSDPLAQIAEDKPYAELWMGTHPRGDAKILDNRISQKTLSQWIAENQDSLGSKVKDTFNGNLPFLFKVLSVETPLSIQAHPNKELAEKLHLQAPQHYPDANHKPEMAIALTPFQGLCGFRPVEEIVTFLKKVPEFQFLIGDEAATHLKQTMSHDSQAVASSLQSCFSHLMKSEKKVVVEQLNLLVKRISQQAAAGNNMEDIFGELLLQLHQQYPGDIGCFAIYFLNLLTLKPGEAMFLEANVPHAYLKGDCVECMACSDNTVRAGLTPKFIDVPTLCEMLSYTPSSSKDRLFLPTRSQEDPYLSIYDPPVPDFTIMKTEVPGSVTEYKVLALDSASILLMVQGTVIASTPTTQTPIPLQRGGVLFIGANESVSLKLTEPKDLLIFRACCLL
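Material: human phosphomannose isomerase with PGI, G6PDH, diaphorase coupling enzymes; amount: PMI at 15 ng/mL final; also added: Mannose-6-phosphate 1.0 mM (near-saturating) plus 0.22 mM NADP+; incubation: enzyme reaction with compound 20 min at room temperature; signal: resorufin fluorescence (Ex 544/Em 590 nm) from resazurin via diaphorase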
PMI act = activators of human phosphomannose isomerase | purified human PMI, coupled resazurin fluorescence, 20 min; stronger effect = higher value; 1 = vehicle control, 0 substrate-free wells | P34949 | activation factor at 20 µM | 190,000 tested, 0.005% active;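 active = activation factor of 2 or more at 20 µM, relative to plate controls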
bCat KO growth = beta-catenin-lacking colon tumor cell growth suppression | HCT116 beta-catenin knockout viability, CellTiter-Glo, 60 h; stronger effect = lower value | viability, % at 10 µM | 140,000 tested, 1.5% active;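 active = viability at or under a set limit, the compound median less 4 SD, cut at about 6% in these data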;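 note: 0% = Hyamine 1622 control at 20 µM and 100% = untreated cell control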
PTEN del growth = PTEN-deleted cell growth suppression. HCT116 PTEN-null viability, CellTiter-Glo, 60 h; stronger effect = lower value. viability, % at 10 µM. 140,000 tested, 1.2% active. AID 827;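 active = viability at or below a set limit, 4 SD under the median of all tested compounds, cut at about 3.7% in these data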;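 note: PTEN knockout HCT116 line with beta catenin targeted HCT116 as companion control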
Numbers without * were called inactive; x = no result shown.

SMILES	L major viab	PMI act satM6P	PMI act	bCat KO growth	PTEN del growth
CCc1ccc(-n2c(O)c(/C=N/NC(=O)c3ccncc3)c(=O)[nH]c2=O)cc1	-7	1	1	98	103
Nc1ccccc1C(=O)OCC(=O)N1CCc2ccccc21	-4	1	1	114	96
O=c1[nH]sc2cc(F)ccc12	78*	0.6	0.5	x	x
Cc1ccc(CN2C(=O)NC(=O)C3(Cc4c(nc5ccccn5c4=O)N4CCCCCC43)C2=O)cc1 (stereo unspecified)	85*	1	0.9	74	55
CCC(C)N1C(=O)/C(=C/c2ccc3c(c2)CCN3CCCCl)C(=O)NC1=S (stereo unspecified)	55*	1.1	1.1	96	81
Cc1ccc(C)c(NC(=O)CSc2nnc([C@@H](N)Cc3c[nH]c4ccccc34)o2)c1	x	0.9	0.9	94	97
CCOC(=O)C1CCN(C=C2C(=O)N(C)C(=S)N(C)C2=O)CC1	28	1	1	87	98
CCOC(=O)c1c(/N=C/C2C(=O)NC(=S)NC2=O)sc(C)c1C	-4	1.1	0.9	x	x
CC1CCN(C(=O)C(C)Cl)CC1 (stereo unspecified)	-4	1.2	1.2	x	x
O=C(c1cccc(Cl)c1)C1CCCN(Cc2cccc3cnccc23)C1 (stereo unspecified)	95*	0.9	0.9	x	x
CCC(C)n1c(O)c(/C=N/NC(=O)c2ccncc2)c(=O)[nH]c1=S (stereo unspecified)	100*	1.3	1.1	90	98
CCCCNC(=S)N1CCn2cccc2C1c1cccnc1 (stereo unspecified)	92*	0.9	1	x	x
O/N=C1\CCC2CN(C3CCCCC3)CC2C1 (stereo unspecified)	1	1	1	88	93
Cc1ccc(CN2C3CCCC2CC(NC(=S)NCc2ccccc2)C3)cc1 (stereo unspecified)	92*	1	1	x	x
N#CSCC(=O)N1c2ccccc2CCc2ccccc21	96*	1	0.9	3.8*	2.5*
CCC(=NCC1CCCO1)c1c(O)[nH]c(=O)[nH]c1=O (stereo unspecified)	-6	1	1	98	103
O=C(OCC(=O)c1ccc([N+](=O)[O-])cc1)/C(=C/c1ccc(Cl)cc1)NC(=O)c1ccccc1	-2	1	1	103	99
O=C(c1ccc(Cl)cc1)C1CCCN(Cc2cccc3cnccc23)C1 (stereo unspecified)	99*	1	0.9	x	x
CCC(=Nc1ccccc1NC(C)=O)c1c(O)n(C)c(=O)n(C)c1=O	2	1.2	1	82	94
Cn1c(NN=O)nc2ccccc21	97*	1.2	1.1	x	x
CCC(C)C1(CC)C(=O)NC(=O)N=C1N (stereo unspecified)	-4	1.1	1.1	91	77
CN1c2ccc([N+](=O)[O-])cc2CC2(C(=O)NC(=O)NC2=O)C1c1ccccc1 (stereo unspecified)	4	0.9	1	84	82
CCNCC1(c2ccc(OC)c(OC)c2)CCCC1	-8	0.9	1	94	91
Cc1c2ccncc2c(C)c2c1[nH]c1ccccc12	100*	0.9	0.9	1.3*	0.9*
O=[N+]([O-])c1ccc(N2CCCC2)cc1N/N=C1\CN2CCC1CC2	27	1	1	71	74
SMILES	L major viab	PMI act satM6P	PMI act	bCat KO growth	PTEN del growth
CCCCn1c(NS(=O)(=O)c2ccccc2)c(C(=O)OCC)c2nc3ccccc3nc21	99*	0.6	1.1	87	89
CNC(=S)N1CCn2cccc2C1c1cccnc1 (stereo unspecified)	68*	0.9	1	x	x
CCc1cc2c(N3CCN(C)CC3)ncnc2s1	73*	1.2	1.3	94	108
CN1CCN(c2cc(N3CCCC3)c([N+](=O)[O-])cc2F)CC1	99*	0.9	1	94	88
Fc1ccc(C(OCCN2CCCC2)c2ccc(Br)cc2)cc1 (stereo unspecified)	100*	1.1	1.2	48	51
CC(C(=O)c1cn(C)c2ccccc12)c1ccccc1 (stereo unspecified)	6	0.9	0.9	91	107
O=C1Nc2ccccc2/C1=C/c1cnc[nH]1	98*	1.1	1	40	33
COC(=O)c1ccc(CN2CCN(Cc3ccccc3)CC2)cc1	93*	1.1	1.1	90	92
CC(=O)OC1C2CCC1C(N1CCCC1)CC2 (stereo unspecified)	-6	1.1	1	106	122
CC(C)CCCn1c(O)c(/C=C2/C=CC=N2)c(=O)[nH]c1=O	4	1	1	25	30
Fc1ccc(C(OCCN2CCCC2)c2ccc(F)cc2)cc1	90*	1.1	1.1	76	85
CC(NCc1cccc(Cl)c1Cl)C(O)c1ccccc1 (stereo unspecified)	3	1	0.9	91	91
CC1CCC(C(C)C)C(OP(N)(=O)c2ccccc2)C1 (stereo unspecified)	-1	1	1	79	73
CN1CCN(Cc2nc3ccccc3n2C)CC1	-8	0.9	0.9	99	91
Cc1cc(C(=O)N=Nc2c(O)n(C)c3ccccc23)c(C)o1	69*	1.1	1	68	74
OC(CNC1CCCCCCC1)c1ccccc1 (stereo unspecified)	15	1.1	1	x	x
CCCCN(Cc1ccccc1)C1CCN(CCc2ccccc2)CC1	91*	1.2	1.1	83	82
O=C(COc1ccccc1)N1CCN(C/C=C/c2ccccc2)CC1	92*	1	0.9	82	80
CCOc1ccc([N+](=O)[O-])cc1CNCCc1ccccc1	96*	0.8	0.9	x	x
CC(CCc1ccccc1)NC(C)C(O)c1ccc(O)cc1 (stereo unspecified)	89*	1	1.1	79	88
CC1CCC(NCC(O)c2ccccc2)CC1 (stereo unspecified)	71*	1.1	1	96	96
CSc1ncc(CN2CCCC(C(=O)c3cccc(Cl)c3)C2)cn1 (stereo unspecified)	82*	1	1	x	x
O=C1CN=C(c2ccccc2)c2cc(Br)ccc2N1Cc1cc(=O)n2ccccc2n1	82*	1	0.9	84	83
CN1C2CCC1CC(OC(=O)c1ccc(Cl)cc1)(C(=O)O)C2 (stereo unspecified)	-3	1.2	1.2	97	97
CCOC(=O)C1CCN(/C=C2/C(=O)NC(=O)N(c3cccc(C)c3C)C2=O)CC1	54*	0.9	1	x	x
CCOC(=O)c1c(N)n(CCN2CCCCC2)c2nc3ccccc3nc12	55*	0.7	0.9	59	55
C#CCN1CCN(c2ccc(F)cc2)CC1	-5	1.1	1.1	x	x

Screens from PubChem BioAssay.
